Results published in ChEMBL document CHEMBL1130393, “Antitumor agents. 178. Synthesis and biological evaluation of substituted 2-aryl-1,8-naphthyridin-4(1H)-ones as antitumor agents that inhibit tubulin polymerization” (J Med Chem, 1997).

How the values were obtained:
[1] = tested on: Panel breast (Carcinoma cell lines); assay: log molar concentration required to cause total growth inhibition of breast tumor cell lines; format: functional; conditions: Homo sapiens, read-out: Log TGI (converted)
In short: (§1)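 TGI from the NCI 60 human tumor cell line in vitro screen: log of the molar drug concentration causing total growth inhibition, reported for the named cell panel.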

[2] = tested on: Panel CNS (Carcinoma cell lines); assay: log molar concentration required to cause total growth inhibition of CNS cancer tumor cell lines; format: functional; conditions: Homo sapiens, read-out: Log TGI (converted); in short: as §1
[3] = tested on: Panel colon (Carcinoma cell lines); assay: log molar concentration required to cause total growth inhibition of colon tumor cell lines; format: functional; conditions: Homo sapiens, read-out: Log TGI (converted); in short: as §1
[4] = tested on: HL-60; assay: In vitro antitumor activity against HL-60(TB) tumor cell lines; format: functional; conditions: Homo sapiens
[5] = tested on: Tumor Cell line; assay: (§2) In vitro antitumor activity against NCI 's human tumor cell lines; format: functional; conditions: read-out: Average log GI50 (converted)
In short: (§3)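 NCI in vitro screen of 60 human tumor cell lines. […] The value is calculated from all cell lines tested.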

[6] = tested on: Leukemic tumor cell line; assay: (§4) log molar concentration required to cause total growth inhibition of leukemic tumor cell lines; format: functional; conditions: Homo sapiens, read-out: Log TGI (converted); in short: as §1
[7] = tested on: MDA-N; assay: In vitro antitumor activity against MDA-N tumor cell lines; format: functional; conditions: Homo sapiens
[8] = tested on: Melanoma tumor cell line; assay: log molar concentration required to cause total growth inhibition of melanomic tumor cell lines; format: functional; conditions: Homo sapiens, read-out: Log TGI (converted); in short: as §1
[9] = tested on: NCI-H460; assay: In vitro antitumor activity against NCI-H460 tumor cell lines; format: functional; conditions: Homo sapiens
[10] = tested on: OVCAR-3; assay: In vitro antitumor activity against OVCAR-3 tumor cell lines; format: functional; conditions: Homo sapiens
[11] = tested on: NSCLC; assay: log molar concentration required to cause total growth inhibition of non-small cell lung tumor cell lines; format: functional; conditions: Homo sapiens, read-out: Log TGI (converted); in short: as §1
[12] = tested on: PC-3; assay: In vitro antitumor activity against PC-3 tumor cell lines; format: functional; conditions: Homo sapiens
[13] = tested on: Panel prostate (Carcinoma cell lines); assay: log molar concentration required to cause total growth inhibition of prostate tumor cell lines; format: functional; conditions: Homo sapiens, read-out: Log TGI (converted); in short: as §1
[14] = tested on: Panel renal (Carcinoma cell lines); assay: log molar concentration required to cause total growth inhibition of renal tumor cell lines; format: functional; conditions: Homo sapiens, read-out: Log TGI (converted); in short: as §1
[15] = tested on: SF-295; assay: In vitro antitumor activity against SF-295 tumor cell lines; format: functional; conditions: Homo sapiens
[16] = tested on: SK-MEL-5; assay: In vitro antitumor activity against SK-MEL-5 tumor cell lines; format: functional; conditions: Homo sapiens
[17] = tested on: U-251; assay: In vitro antitumor activity against U-251 tumor cell lines; format: functional; conditions: Homo sapiens
[18] = biological target: Tubulin (Bos taurus, UniProt Q6B856+Q862L2+Q862F3); assay: Inhibition of tubulin polymerization; format: functional
[19] = biological target: Tubulin (Bos taurus) (UniProt Q6B856+Q862L2+Q862F3); assay: Inhibition of radiolabeled colchicine binding to tubulin; format: protein assay; set-up: concentration or dose not given beside the values; conditions: concentration not given here
In short: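 Measured by DEAE-cellulose filter binding. The 0.1 mL mixture held bovine brain tubulin 1.0 µM, 1.0 M monosodium glutamate (pH 6.6), 1 mM MgCl2, 0.1 mM GTP, 5.0 µM [3H]colchicine, 5% DMSO and inhibitor at 5.0 µM. It was incubated 20 min at 37 °C, filtered through two DEAE-cellulose papers, washed with water and counted by liquid scintillation.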

[20] = tested on: HCT-116; assay: In vitro antitumor activity against HCT116 tumor cell lines; format: functional; conditions: Homo sapiens
[21] = tested on: MDA-MB-435; assay: In vitro antitumor activity against MDA-MB-435 NCI 's human tumor cell lines; format: functional
[22] = tested on: CAKI-1; assay: In vitro antitumor activity against CAKI-1 tumor cell lines; format: functional; conditions: Homo sapiens
[23] = tested on: Tumor Cell line; assay: log molar concentration required to cause total growth inhibition of NCI 's human tumor cell lines; format: functional; conditions: read-out: Log TGI (converted)
In short: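 NCI 60 human tumor cell line in vitro screen. TGI is the log molar concentration giving total growth inhibition, calculated from all cell lines tested.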

[24] = tested on: Panel ovarian (Carcinoma cell lines); assay: log molar concentration required to cause total growth inhibition of ovarian tumor cell lines; format: functional; conditions: Homo sapiens, read-out: Log TGI (converted); in short: as §1
[25] = tested on: Tumor Cell line; assay: as §2; format: functional
In short: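 Tested in the NCI 60 human tumor cell line in vitro screen. […] The value is calculated from all cell lines tested, as an average log GI50.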

[26] = tested on: CAKI-1; assay: in vitro antitumor activity against CAKI-1 tumor cell lines; format: functional; conditions: Homo sapiens
[27] = tested on: Panel CNS (Carcinoma cell lines); assay: log molar concentration required to cause total growth inhibition of CNS cancer cell lines; format: functional; conditions: Homo sapiens, read-out: Log TGI (converted); in short: as §1
[28] = tested on: HCT-116; assay: in vitro antitumor activity against HCT116 tumor cell lines; format: functional; conditions: Homo sapiens
[29] = tested on: HL-60; assay: in vitro antitumor activity against HL-60(TB) tumor cell lines; format: functional; conditions: Homo sapiens
[30] = tested on: Tumor Cell line; assay: in vitro antitumor activity against NCI 's human tumor cell lines; format: functional; conditions: read-out: Average log GI50 (converted); in short: as §3
[31] = tested on: MDA-MB-435; assay: in vitro antitumor activity against MAD-MB-435NCI 's human tumor cell lines; format: functional
[32] = tested on: Tumor Cell line; assay: as §4; format: functional; conditions: Homo sapiens, read-out: Log TGI (converted); in short: as §1
[33] = tested on: MDA-N; assay: in vitro antitumor activity against MDA-N tumor cell lines; format: functional; conditions: Homo sapiens
[34] = tested on: NCI-H460; assay: in vitro antitumor activity against NCI-H460 tumor cell lines; format: functional; conditions: Homo sapiens
[35] = tested on: OVCAR-3; assay: in vitro antitumor activity against OVCAR-3 tumor cell lines; format: functional; conditions: Homo sapiens
[36] = tested on: PC-3; assay: in vitro antitumor activity against PC-3 tumor cell lines; format: functional; conditions: Homo sapiens
[37] = tested on: SF-295; assay: in vitro antitumor activity against SF-295 tumor cell lines; format: functional; conditions: Homo sapiens
[38] = tested on: SK-MEL-5; assay: in vitro antitumor activity against SK-MEL-5 tumor cell lines; format: functional; conditions: Homo sapiens
[39] = tested on: U-251; assay: in vitro antitumor activity against U-251 tumor cell lines; format: functional; conditions: Homo sapiens
[40] = tested on: leukaemia cell line; assay: as §4; format: functional; conditions: Homo sapiens, read-out: Log TGI (converted); in short: as §1
[41] = tested on: Melanoma tumor cell line; assay: log molar concentration required to cause total growth inhibition of melanomicell lines; format: functional; conditions: Homo sapiens, read-out: Log TGI (converted); in short: as §1

| SMILES | TGI [1] [nM] | TGI [3] [nM] | GI50 [4] [nM] | GI50 [5] [nM] | GI50 [7] [nM] | TGI [8] [nM] | GI50 [9] [nM] | GI50 [10] [nM] | TGI [11] [nM] | GI50 [12] [nM] | TGI [13] [nM] | TGI [14] [nM] | GI50 [15] [nM] | GI50 [16] [nM] | GI50 [17] [nM] | IC50 [18] [nM] | inhibition [19] [%] | GI50 [20] [nM] | TGI [23] [nM] | TGI [24] [nM] | other results |
| --- | --- | --- | --- | --- | --- | --- | --- | --- | --- | --- | --- | --- | --- | --- | --- | --- | --- | --- | --- | --- | --- |
| Cc1ccnc2nc(-c3cccc(Cl)c3)cc(O)c12 | 813 | 12000 | < 10 | 158 | 11.8 | 70800 | 38.9 | 31.6 | 100000 | 15.5 | 2340 | 69200 | 40.7 | 41.7 | 52.5 | 1000 | 32 | 15.8 | 25700 | 27500 | TGI [2]: 18200 nM; TGI [6]: 100000 nM; GI50 [21]: < 10 nM; GI50 [22]: 33.1 nM |
| Cc1cnc2[nH]c(-c3cccc(F)c3)cc(=O)c2c1 | 537 | 324 | 20.4 | 50.1 | 11.8 | 32400 | 38.9 | 13.5 | 16200 | 34.7 | 692 | 55000 | 27.5 | 28.2 | 40.7 | 630 | 43 | 24 | 5130 | 26900 | TGI [2]: 3090 nM; TGI [6]: 2690 nM; GI50 [21]: < 10 nM; GI50 [22]: 28.2 nM |
| COc1cc([C@@H]2c3cc4c(cc3[C@H](O)[C@H]3COC(=O)[C@H]23)OCO4)cc(OC)c1OC [PODOFILOX] |  |  |  |  |  |  |  |  |  |  |  |  |  |  |  |  | 76 |  |  |  | average log GI50 [25]: -7.54 M |
| Oc1cc(-c2cccc(Cl)c2)nc2ncccc12 | 1170 | 16200 |  |  |  | 97700 |  |  | 85100 |  | 2630 | 49000 |  |  |  | 1500 |  |  | 24000 | 31600 | GI50 [26]: 56.2 nM; TGI [27]: 16600 nM; GI50 [28]: 28.8 nM; GI50 [29]: 10.5 nM; GI50 [30]: 229 nM; GI50 [31]: < 10 nM; TGI [32]: 38900 nM; GI50 [33]: 17.4 nM; GI50 [34]: 87.1 nM; GI50 [35]: 45.7 nM; GI50 [36]: 22.4 nM; GI50 [37]: 63.1 nM; GI50 [38]: 52.5 nM; GI50 [39]: 145 nM |
| Cc1cccc(-c2cc(O)c3cccnc3n2)c1 |  |  |  |  |  |  |  |  |  |  |  |  |  |  |  | 3300 |  |  |  |  | GI50 [26]: 37.1 nM; GI50 [28]: 22.4 nM; GI50 [29]: 19.1 nM; GI50 [30]: 95.5 nM; GI50 [31]: < 10 nM; GI50 [33]: < 10 nM; GI50 [34]: 25.7 nM; GI50 [35]: 41.7 nM; GI50 [36]: 42.7 nM; GI50 [37]: 37.1 nM; GI50 [38]: 25.7 nM; GI50 [39]: 44.7 nM |
| Cc1cnc2[nH]c(-c3cccc(Cl)c3)cc(=O)c2c1 | 12900 | 9550 | 30.9 | 269 | > 100000 |  | 50.1 | 22.4 | 44700 | > 100000 | > 100000 | 87100 | 25.1 | 70.8 | 69.2 | 720 | 33 | 30.2 | 30900 | 15800 | TGI [27]: 1910 nM; TGI [40]: 72400 nM; TGI [41]: 47900 nM; GI50 [21]: < 10 nM; GI50 [22]: 42.7 nM |
